# Measured values: PubChem BioAssay
# Some of the results follow. Inconclusive results are not listed. Unmarked numbers belong to inactive results. Active and inactive are the calls of the source.
# Experiments:
# [1] = target: Solute carrier family 12 member 5 (Homo sapiens) (UniProt Q9H2X9); assay: KCC2 modulators in sodium-free buffer, confirmation, cell-based, HEK293 KCC2, thallium flux, secondary assay (AID 1713;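 active = thallium flux slope above the same plate's solvent-only control mean plus 3 SD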); details: FluoZin2 fluorescence, at 10 µM, stronger effect = higher value
# Chain of Solute carrier family 12 member 5 (Homo sapiens) (Q9H2X9 whole entry, looked up): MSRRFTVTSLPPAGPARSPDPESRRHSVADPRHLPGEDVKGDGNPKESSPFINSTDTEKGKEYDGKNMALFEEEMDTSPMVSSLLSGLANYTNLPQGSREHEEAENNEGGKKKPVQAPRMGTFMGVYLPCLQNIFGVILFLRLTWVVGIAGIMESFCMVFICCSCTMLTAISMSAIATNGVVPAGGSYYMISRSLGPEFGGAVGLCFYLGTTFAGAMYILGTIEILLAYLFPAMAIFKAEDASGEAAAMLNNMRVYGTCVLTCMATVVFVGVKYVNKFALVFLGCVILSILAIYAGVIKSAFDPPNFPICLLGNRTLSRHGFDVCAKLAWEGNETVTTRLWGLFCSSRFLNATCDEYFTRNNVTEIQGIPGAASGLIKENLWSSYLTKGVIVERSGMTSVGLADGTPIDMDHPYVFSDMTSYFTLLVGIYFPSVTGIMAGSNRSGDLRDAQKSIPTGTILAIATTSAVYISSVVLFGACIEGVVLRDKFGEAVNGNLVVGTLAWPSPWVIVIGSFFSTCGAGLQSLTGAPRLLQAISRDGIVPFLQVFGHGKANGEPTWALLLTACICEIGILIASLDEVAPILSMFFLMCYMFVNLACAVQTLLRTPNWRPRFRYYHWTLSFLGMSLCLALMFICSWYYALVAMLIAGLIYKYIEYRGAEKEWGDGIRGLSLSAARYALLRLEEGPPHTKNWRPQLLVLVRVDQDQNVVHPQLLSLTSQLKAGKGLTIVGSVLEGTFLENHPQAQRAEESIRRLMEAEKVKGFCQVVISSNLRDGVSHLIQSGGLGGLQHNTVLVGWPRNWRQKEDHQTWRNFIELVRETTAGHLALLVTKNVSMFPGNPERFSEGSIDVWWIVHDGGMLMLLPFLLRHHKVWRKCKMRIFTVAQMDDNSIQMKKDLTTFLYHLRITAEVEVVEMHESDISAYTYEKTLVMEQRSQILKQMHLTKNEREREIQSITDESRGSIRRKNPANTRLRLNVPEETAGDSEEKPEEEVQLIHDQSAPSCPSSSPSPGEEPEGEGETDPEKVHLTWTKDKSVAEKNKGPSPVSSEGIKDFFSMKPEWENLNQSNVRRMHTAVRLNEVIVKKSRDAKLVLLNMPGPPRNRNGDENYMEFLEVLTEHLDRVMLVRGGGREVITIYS
# Outline: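 measured by = kinetic FluoZin2 fluorescence at 1 Hz, ex 480/em 540 nm | material = KCC2-expressing HEK cells | read-out = F/F0 slope over 10–20 s post-thallium, baseline-normalized | repeats = two replicates | schedule = 48 min dye loading | buffer or medium = Sodium-free N-methylglucamine chloride buffer | also added = thallium sulfate stimulus buffer at pH 7.3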
# [2] = PubChem AID 1714; details: HEK293-KCC2 + bumetanide/ouabain, thallium flux FluoZin2; at 10 µM; stronger effect = higher value;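 also: raw slope of fluorescence over initial fluorescence between 10 and 20 s after thallium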
# Outline: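 Test system: HEK cells expressing the K-Cl cotransporter KCC2. Timing: overnight culture 37 °C, dye loading 48 min. Technique: FluoZin2-AM (0.5 µM) fluorescence, 480 nm ex/540 nm em, 1 Hz kinetic imaging. Repeats: duplicates.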
# [3] = target: Solute carrier family 12 member 5 (Homo sapiens) (UniProt Q9H2X9); assay: KCC2 modulators without ouabain present, confirmation, cell-based, HEK293 KCC2, thallium flux, FluoZin2, secondary assay 2 (AID 1715); details: HEK293-KCC2, thallium flux FluoZin2 fluorescence; at 10 µM; actives lie on both sides; F/F0 rise rate, 10–20 s post-thallium;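 also: raw slope with 0.1% DMSO as baseline and bumetanide as block control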
# [4] = thallium flux modulation in parental HEK cells, confirmation, counter-screen for KCC2 modulator project, cell-based, counterscreen 1 (AID 1716;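 active = thallium flux rate significantly above the same plate's solvent-only control wells, beyond their mean plus 3 SD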); details: HEK293 parental cells, thallium flux FluoZin2, ouabain; at 10 µM; baseline-ratio fluorescence slope, 10–20 s after thallium
# [5] = target: Solute carrier family 12 member 5 (Homo sapiens) (UniProt Q9H2X9); assay: KCC2 inhibitors and activators, ouabain retest, confirmation, HEK-KCC2 cells (AID 1717;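 active = thallium flux slope beyond 3 SD from same-plate DMSO control mean in most replicates, usually higher, sometimes lower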;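 also: slope of initial-normalized fluorescence between seconds 10 and 20 after thallium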); details: HEK293-KCC2, thallium flux FluoZin2 fluorescence, at 10 µM, bidirectional: low = inhibitor, high = activator
# [6] = native HEK Tl+ uptake effects, second counter-screen – HEK cells, counterscreen 2, counter-screen for KCC2 modulator project, confirmation (AID 1718;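 active = thallium flux slope above the same plate's solvent-control mean plus 3 SD in both duplicate wells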;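 also: run without ouabain in cells lacking the KCC2 cotransporter; slope of fluorescence scaled to its starting value between 10 and 20 s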); details: HEK293 parental, thallium flux FluoZin-2 fluorescence slope; at 10 µM
# Outline: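 System: untransfected HEK cells, thallium influx assay; Schedule: 37 °C overnight growth, 48 min FluoZin2-AM loading; Medium: HBSS with 20 mM HEPES for dye loading; Measured by: FluoZin2-AM fluorescence (0.5 µM), ex 480 nm, em 540 nm, kinetic 1 Hz; Read-out: thallium influx rate; Compound: single 10 µM final compound dose, 0.1% DMSO.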
Structure (SMILES),normalised thallium flux (F/F0 slope) [1],normalized thallium flux [2],normalized thallium flux [3],thallium flux rate (normalised fluorescence) [4],"raw Tl+ flux slope (below DMSO = inhibition, above = activation) [5]",thallium flux slope [6]
O=c1[nH]c2ccccc2s1,0.00622,0.00492,0.0299,0.00725,0.0175,0.00982
S=c1[nH]nc(Nc2ccccc2)s1,0.00869,0.00545,0.026 (active),0.00742,0.0108 (active),0.00974
COc1ccc([N+](=O)[O-])cc1NC(=O)COC(=O)/C=C/c1ccco1,0.00867,0.00651,0.0316,0.0079,0.0204,0.011
CCOC(=O)CSc1nnc(CNC(=O)c2cccs2)n1-c1ccccc1,0.00872,0.00583,0.0307,0.00776,0.0178,0.0106
Cc1cc(C)nc(SC(C)C(=O)N/N=C/c2cccs2)n1 (stereo not drawn),0.00759,0.00586,0.0302,0.00741,0.0216,0.00957
COc1ccc(C(=O)NC2(C(F)(F)F)NC(=O)N(CCCc3ccccc3)C2=O)c(OC)c1OC (stereo not drawn),0.00692,0.00586,0.0307,0.00683,0.0134 (active),0.0109
N#Cc1nc(COc2ccc(-c3ccccc3)cc2)oc1NCc1cccnc1,0.00789,0.00445,0.029,0.00821,0.0173,0.01
O=C(O)CCN(Cc1ccccc1)S(=O)(=O)c1c(Cl)cccc1Cl,0.00789,0.00499,0.027 (active),0.00714,0.012 (active),0.0112
CCc1c(SCCC(=O)O)nc2ccccc2c1C,0.00619,0.00439,0.0283,0.00913 (active),0.0166,0.0104
c1cncc(-c2nnc3n2C2(CCCCC2)Cc2ccccc2-3)c1,0.0161,0.00468,0.0275,0.00718,0.0153,0.00983
CCCCn1c(=S)[nH]c2ccccc2c1=O,0.05 (active),0.179 (active),0.0834 (active),0.114 (active),0.145 (active),0.0577 (active)
COc1ccc(NC(=O)c2ccccc2[N+](=O)[O-])cc1OC,0.00704,0.00505,0.0299,0.00749,0.0198,0.0109
CCc1cc(-c2n[nH]c(=S)n2CC(C)C)cs1,0.0137 (active),0.0351 (active),0.0359,0.0146 (active),0.0381 (active),0.0129 (active)
O=C(Nc1nc2c(F)cc(F)cc2s1)C1COc2ccccc2O1 (stereo not drawn),0.017 (active),0.0963 (active),0.0398,0.0378 (active),0.0383 (active),0.0155 (active)
Oc1ccccc1/C=N/n1c(-c2cccs2)n[nH]c1=S,0.02 (active),0.0602 (active),0.0326,0.0173 (active),0.0288 (active),0.0224 (active)
CCOc1ccc(C(=O)NCCCN2CCCC2=O)cc1,0.00821,0.00728,0.0335,0.00778,0.0225,0.0108
CCOC(=O)c1c(C)[nH]c(C)c1C(=O)CSc1nc(N)cc(N)n1,0.00797,0.00434,0.0294,0.00758,0.0193,0.0105
COc1ccc(CNC(=O)CCn2cccc2)cc1,0.0171,0.00443,0.0307,0.00777,0.0168,0.0101
Cc1ccc(C)c(NC(=S)NNC(=O)c2csc(C)c2)c1,0.0109,0.013 (active),0.034,0.0173 (active),0.0256 (active),0.012
COc1ccc2[nH]c(=S)cc(C)c2c1,0.00897,0.0111 (active),0.0317,0.0146 (active),0.0267,0.0122 (active)

Structure (SMILES),normalised thallium flux (F/F0 slope) [1],normalized thallium flux [2],normalized thallium flux [3],thallium flux rate (normalised fluorescence) [4],"raw Tl+ flux slope (below DMSO = inhibition, above = activation) [5]",thallium flux slope [6]
CC/S(CC1CC1(Cl)Cl)=N\S(=O)(=O)c1ccc(C)cc1 (stereo not drawn),0.0104,0.00604,0.0348,0.00744,0.0213,0.0107
COc1ccc(CN2CCCCC2C)cc1OC (stereo not drawn),0.00901,0.00633,0.0321,0.00759,0.0191,0.011
CCn1c(SCc2ccccc2)nc2c(c1=O)SCC2,0.00954,0.00493,0.0352,0.00537 (active),0.0198,0.00988
O=C1/C(=C\c2ccsc2)NC(=S)N1c1ccccc1,0.024 (active),0.0414 (active),0.039 (active),0.0238 (active),0.0341 (active),0.024 (active)
COc1cccc(CNC(=O)Cc2csc(Nc3nc(=S)[nH]c4ccccc34)n2)c1,0.0104,0.0662 (active),0.0329,0.0306 (active),0.0519 (active),0.0141 (active)
CCOc1ccc(NC(=O)CN(C)CC(=O)Nc2cccc(Cl)c2C)cc1OCC,0.00801,0.00595,0.0338,0.00749,0.0213,0.0107
COC(=O)c1sccc1NC(=O)c1cc(OC)c(OC)c(OC)c1,0.00806,0.00564,0.029,0.00681,0.0198,0.00953
COc1ccc(C(=O)NN(C)c2nc(-c3ccccc3)cc(C)c2S(C)(=O)=O)cc1,0.0121 (active),0.0071,0.0316,0.00831,0.0204,0.0107
O=C(CCC(=O)OCc1cccc(C(=O)Oc2ccccc2)c1)Nc1cccc2ccccc12,0.00618,0.00434,0.0284,0.00695,0.0171,0.00997
O=C(Nc1nnc(-c2ccccc2)o1)c1cc(-c2cccs2)nc2ccccc12,0.0238 (active),0.108 (active),0.0377,0.0864 (active),0.0747 (active),0.0185 (active)
Cc1ccc(C2CC(=O)NC(SCC(=O)OCc3ccccc3)=C2C#N)o1 (stereo not drawn),0.0147,0.00407,0.0273,0.00691,0.0133 (active),0.00974
CCC(C)Cn1c(O)cc2nn(-c3nc4ccccc4s3)c(=O)c-2c1C (stereo not drawn),0.00617,0.0393 (active),0.0456 (active),0.0308 (active),0.0409 (active),0.0328 (active)
CCCOC(=O)CC1C(=O)NCCN1Cc1ccc(F)cc1 (stereo not drawn),0.00813,0.00582,0.0278,0.0066,0.019,0.00872
COc1ccccc1/C=C/C=N/n1c(-c2ccc(Cl)cc2Cl)n[nH]c1=S,0.0112,0.0155 (active),0.0312,0.0105 (active),0.0229,0.011
O=C(Nc1nnc(C2COc3ccccc3O2)o1)c1ccc(F)cc1 (stereo not drawn),0.0197 (active),0.06 (active),0.032,0.0287 (active),0.0495 (active),0.0126 (active)
COC(=O)c1cccnc1NC(=S)NC(C)C,0.0244 (active),0.0413 (active),0.0368,0.035 (active),0.0394 (active),0.0178 (active)
O=C(Cn1cnc2c(nnn2Cc2ccc(F)cc2)c1=O)NCc1ccc2c(c1)OCO2,0.0157,0.00497,0.0238 (active),0.00772,0.0137,0.0107
O=C(CSc1nnc(-c2cccs2)n1Cc1ccccc1)N1CCc2ccccc2C1,0.00645,0.00334 (active),0.0237 (active),0.00608 (active),0.0136 (active),0.00891 (active)
O=C(Cn1c(-c2ccc(Cl)cc2)noc1=O)N1CCN(c2ccccc2F)CC1,0.00839,0.00664,0.0245 (active),0.00698,–,0.00981
